According to ChEMBL document CHEMBL4130463, “Potential Anti-inflammatory Effects of the Fruits of Paulownia tomentosa” (J Nat Prod, 2017):
Calls of active or inactive are those of the source. No cut-off for these calls is given here.

How the values were obtained:
Neutrophil elastase [1] = target: T1, Neutrophil elastase (Homo sapiens, UniProt P08246); assay: Inhibition of human neutrophil elastase using MeOSuc-AAPV-pNA as substrate measured after 30 mins by spectrometric method
T1 sequence (P08246 whole entry): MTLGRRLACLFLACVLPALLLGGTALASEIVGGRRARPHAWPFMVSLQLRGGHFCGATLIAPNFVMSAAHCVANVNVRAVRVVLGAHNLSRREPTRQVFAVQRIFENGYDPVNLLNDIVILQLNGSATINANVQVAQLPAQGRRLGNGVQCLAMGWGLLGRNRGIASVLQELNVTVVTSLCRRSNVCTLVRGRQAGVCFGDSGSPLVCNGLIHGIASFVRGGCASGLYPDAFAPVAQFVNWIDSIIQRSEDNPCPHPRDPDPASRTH

Neutrophil elastase [2] = target: T1, Neutrophil elastase; assay: Noncompetitive inhibition of human neutrophil elastase using varying levels of MeOSuc-AAPV-pNA as substrate measured after 30 mins by double-reciprocal Lineweaver-Burk plot analysis
A549 [3] = assay: Antiinflammatory activity in human A549 cells assessed as reduction in TNFalpha-induced IL8 production at 2.5 uM after 24 hrs by ELISA; type: functional, cell-based
Procedure, shortened: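 A549 cells (ATCC) grown in RPMI 1640 with 10% FBS and penicillin/streptomycin at 37 °C, 5% CO2. Seeded and grown 16 h, then held 16 h in FBS-free medium. Treated with compound with or without TNF-α for 24 h. IL-8 measured by ELISA at 450 nm and expressed as % of the TNF-α-alone control. Means ± SD of three independent experiments.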

A549 [4] = assay: Cytotoxicity against human A549 cells assessed as effect on cell viability at 2.5 uM after 24 hrs by CCK8 assay; type: cell-based; conditions: a549, 24 h
Procedure, shortened: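 A549 cells in RPMI 1640 with 10% FBS were seeded at about 1 × 10^4 cells/well and grown 16 h, then switched to FBS-free medium for 16 h. Compound added with or without TNF-α for 24 h. Viability measured in triplicate by CCK-8 absorbance and expressed as % of the negative control.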

| Structure (SMILES) | IC50 (Neutrophil elastase [1]) [µM] | Ki (Neutrophil elastase [2]) [µM] | Activity (A549 [3]) | Activity (A549 [4]) |
| --- | --- | --- | --- | --- |
| O=c1cc(-c2ccc(O)c(O)c2)oc2cc(O)cc(O)c12 [LUTEOLIN] | 12.7 | 10.1 |  |  |
| CC(C)(O)CCCC1(C)CCc2c(cc3c(c2O)C(=O)[C@H](O)[C@@H](c2ccc(O)c(O)c2)O3)O1 (some centres not stated) |  |  | Active | Non-Toxic |
| COc1ccc([C@@H]2CC(=O)c3c(cc(O)c(C/C=C(\C)CCCC(C)(C)O)c3O)O2)cc1O |  |  | Active | Non-Toxic |
| C=C(C)C(O)CC/C(C)=C/Cc1c(O)cc2c(c1O)C(=O)C[C@@H](c1cc(O)c(OC)c(O)c1)O2 (some centres not stated) |  |  | Active | Non-Toxic |
| COc1cc([C@@H]2CC(=O)c3c(cc(O)c(C/C=C(\C)CCCC(C)(C)O)c3O)O2)cc(OC)c1O |  |  | Active | Non-Toxic |
| COc1cc([C@@H]2CC(=O)c3c(cc4c(c3O)CCC(C)(CCCC(C)(C)O)O4)O2)cc(O)c1O (some centres not stated) |  |  | Active | Non-Toxic |

Now from value to molecule, other results behind:

| IC50 (Neutrophil elastase [1]) [µM] | Ki (Neutrophil elastase [2]) [µM] | Structure (SMILES) | Activity (A549 [3]) | Activity (A549 [4]) |
| --- | --- | --- | --- | --- |
| 71.3 |  | COc1cc([C@@H]2CC(=O)c3c(cc(O)c(C/C=C(\C)CCC=C(C)C)c3O)O2)cc(OC)c1O |  |  |
| 46.1 | 49.9 | O=c1cc(-c2ccc(O)cc2)oc2cc(O)cc(O)c12 [APIGENIN] |  |  |
| > 100 |  | COc1cc([C@@H]2CC(=O)c3c(cc4c(c3O)CCC(C)(CCCC(C)(C)O)O4)O2)cc(OC)c1O (some centres not stated) |  |  |
| > 100 |  | COc1ccc([C@@H]2CC(=O)c3c(cc4c(c3O)CCC(C)(CCCC(C)(C)O)O4)O2)cc1O (some centres not stated) |  |  |
| 22.8 | 15.7 | CC(C)=CCC/C(C)=C/Cc1c(O)cc2c(c1O)C(=O)C[C@@H](c1ccc(O)c(O)c1)O2 [NYMPHAEOL A] |  |  |
| > 100 |  | CC(C)(O)CCCC1(C)CCc2c(cc3c(c2O)C(=O)C[C@@H](c2ccc(O)cc2)O3)O1 (some centres not stated) | Active | Non-Toxic |
